Test results as given in ChEMBL document CHEMBL4152296, “Synthesis, biological evaluation and molecular modeling of novel azaspiro dihydrotriazines as influenza virus inhibitors targeting the host factor dihydrofolate reductase (DHFR)” (Eur J Med Chem, 2018).
The source made the active and inactive calls. The calls are words filed in the database; no cut-off is given here.

Key:
MDCK = assay: Cytotoxicity against MDCK cells assessed as reduction in cell viability measured after 3 to 6 days by MTS assay; assay type: cell-based, Canis lupus familiaris; conditions: dog
Summary of the method: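 Mock-infected MDCK plates were run in parallel (FCS-free Ultra MDCK medium with TPCK-trypsin) with serial five-fold dilutions up to […], 35 °C for 3–6 days. CC50 was interpolated from semi-log dose-response curves; mean of two or three experiments.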

Influenza A virus = assay: Antiviral activity against Influenza A virus (A/Puerto Rico/8/34(H1N1)) infected in MDCK cells assessed as protection against virus-induced reduction in cell viability after 3 to 6 days by MTS assay; assay type: functional, organism-based; conditions: A/Puerto Rico/8/1934(H1N1)
Summary of the method: (§1)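 MDCK cells seeded at 9000/well and infected one day later (semiconfluent) with 100 CCID50 virus. Medium was FCS-free Ultra MDCK with 2 μg/mL TPCK-trypsin. Serial five-fold compound dilutions (top 100 μM) were added with the virus, followed by 3–6 days at 35 °C. MTS read-out gave % protection versus virus and mock controls. EC50 was interpolated from semi-log curves; mean of two or three experiments.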

[1] = Cytotoxicity against MDCK cells assessed as alterations in normal cell morphology measured after 3 to 6 days by microscopic analysis; assay type: cell-based, Canis lupus familiaris; conditions: dog
Summary of the method: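 Uninfected MDCK cultures in FCS-free Ultra MDCK medium with trypsin received five-fold compound dilutions (up to […]) for 3–6 days at 35 °C. Microscopy scored morphology, and MCC was taken as the lowest concentration causing minimal rounding, shrinking or lysis.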

Influenza B virus = assay: Antiviral activity against Influenza B virus B/Ned/537/05 infected in MDCK cells assessed as protection against virus-induced reduction in cell viability after 3 to 6 days by MTS assay; assay type: functional, organism-based; conditions: B/Ned/537/05, MDCK; summary of the method: as §1
[2] = test system: Human immunodeficiency virus; assay: Antiviral activity against HIV; assay type: functional, organism-based
[3] = Cytotoxicity against human HeLa cells assessed as alterations in normal cell morphology measured after 3 to 6 days by microscopic analysis; assay type: cell-based
Summary of the method: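 Mock-infected HeLa cultures in 2% FCS medium received serial five-fold dilutions […] for 3–6 days at 37 °C. MCC was the lowest concentration giving microscopically visible minimal change in cell morphology (rounding, shrinking, lysis).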

Vero = assay: Cytotoxicity against African green monkey Vero cells assessed as reduction in cell viability measured after 3 to 6 days by MTS assay; assay type: cell-based; conditions: chlorocebus sabaeus
[4] = test system: Vesicular stomatitis virus; assay: Antiviral activity against Vesicular stomatitis virus infected in human HEL299 cells assessed as inhibition of virus-induced cytopathic effect after 3 to 6 days by MTS assay; assay type: functional, organism-based
Human alphaherpesvirus 2 = assay: Antiviral activity against Herpes simplex virus type 2 infected in human HEL299 cells assessed as inhibition of virus-induced cytopathic effect after 3 to 6 days by MTS assay; assay type: functional, organism-based
[5] = test system: Mammalian orthoreovirus 1; assay: Antiviral activity against Reovirus-1 infected in African green monkey Vero cells assessed as inhibition of virus-induced cytopathic effect after 3 to 6 days by MTS assay; assay type: functional, organism-based
Human alphaherpesvirus 1 = assay: Antiviral activity against Herpes simplex virus type 1 infected in human HEL299 cells assessed as inhibition of virus-induced cytopathic effect after 3 to 6 days by MTS assay; assay type: functional, organism-based
Coxsackievirus B4 = assay: Antiviral activity against Coxsackie B4 virus infected in human HeLa cells assessed as inhibition of virus-induced cytopathic effect after 3 to 6 days by MTS assay; assay type: functional, organism-based
[6] = test system: Respiratory syncytial virus; assay: Antiviral activity against Respiratory syncytial virus Long infected in human HeLa cells assessed as inhibition of virus-induced cytopathic effect after 3 to 6 days by MTS based microscopy; assay type: functional, organism-based
Vaccinia virus = assay: Antiviral activity against Vaccinia virus infected in human HEL299 cells assessed as inhibition of virus-induced cytopathic effect after 3 to 6 days by MTS assay; assay type: functional, organism-based; conditions: Orthopoxvirus vaccinia
Sindbis virus = assay: Antiviral activity against Sindbis virus infected in African green monkey Vero cells assessed as inhibition of virus-induced cytopathic effect after 3 to 6 days by MTS assay; assay type: functional, organism-based
Human coronavirus 229E = assay: Antiviral activity against Human coronavirus 229E infected in human HEL299 cells assessed as inhibition of virus-induced cytopathic effect after 3 to 6 days by MTS assay; assay type: functional, organism-based
Human respirovirus 3 = assay: Antiviral activity against Parainfluenza virus 3 infected in African green monkey Vero cells assessed as inhibition of virus-induced cytopathic effect after 3 to 6 days by MTS assay; assay type: functional, organism-based
Punta Toro virus = assay: Antiviral activity against Punta Toro virus infected in African green monkey Vero cells assessed as inhibition of virus-induced cytopathic effect after 3 to 6 days by MTS assay; assay type: functional, organism-based
Yellow fever virus = assay: Antiviral activity against Yellow fever virus infected in African green monkey Vero cells assessed as inhibition of virus-induced cytopathic effect after 3 to 6 days by MTS assay; assay type: functional, organism-based
Human adenovirus 2 = assay: Antiviral activity against Human adenovirus type 2 infected in human HEL299 cells assessed as inhibition of virus-induced cytopathic effect after 3 to 6 days by MTS assay; assay type: functional, organism-based

## CC(N)C12CC3CC(CC(C3)C1)C2 (stereo unspecified) [RIMANTADINE]
MDCK
  CC50: > 500 µM
Influenza A virus
  EC50: 28 µM
[1]
  MCC: ≥ 500 µM
Influenza B virus
  EC50: > 500 µM

## COc1cccc(N2C(N)=NC(N)=NC23CCN(C(=O)c2ccc(C(F)(F)F)cc2C)CC3)c1
[2]
  Activity: inactive
[3]
  MCC: > 100 µM
MDCK
  CC50: > 100 µM
Vero
  Activity: Non-Toxic
Influenza A virus
  EC50: > 100 µM
[4]
  Activity: inactive
Human alphaherpesvirus 2
  Activity: inactive
[5]
  Activity: inactive
Human alphaherpesvirus 1
  Activity: inactive
Coxsackievirus B4
  Activity: inactive
[6]
  EC50: > 100 µM
[1]
  MCC: > 100 µM
Vaccinia virus
  Activity: inactive
Sindbis virus
  Activity: inactive
Human coronavirus 229E
  Activity: inactive
Human respirovirus 3
  Activity: inactive
Punta Toro virus
  Activity: inactive
Yellow fever virus
  Activity: inactive
Influenza B virus
  EC50: > 100 µM
Human adenovirus 2
  Activity: inactive

## NC1=NC2(CCN(C(=O)c3ccc4ccccc4c3)CC2)N(c2cccc(Cl)c2)C(N)=N1
[2]
  Activity: inactive
[3]
  MCC: ≥ 100 µM
MDCK
  CC50: > 100 µM
Vero
  Activity: Non-Toxic
Influenza A virus
  EC50: 28 µM
[4]
  Activity: inactive
Human alphaherpesvirus 2
  Activity: inactive
[5]
  Activity: inactive
Human alphaherpesvirus 1
  Activity: inactive
Coxsackievirus B4
  Activity: inactive
[6]
  EC50: > 100 µM
[1]
  MCC: ≥ 4 µM
Vaccinia virus
  Activity: inactive
Sindbis virus
  Activity: inactive
Human coronavirus 229E
  Activity: inactive
Human respirovirus 3
  Activity: inactive
Punta Toro virus
  Activity: inactive
Yellow fever virus
  Activity: inactive
Influenza B virus
  EC50: 4 µM
Human adenovirus 2
  Activity: inactive

## NC(=O)c1ncn([C@@H]2O[C@H](CO)[C@@H](O)[C@H]2O)n1 [RIBAVIRIN]
[3]
  MCC: > 250 µM
Influenza A virus
  EC50: 11 µM
[1]
  MCC: ≥ 20 µM
Influenza B virus
  EC50: 3.2 µM

## CC(C)(C)OC(=O)N1CCC2(CC1)N=C(N)N=C(N)N2Cc1cccc(Cl)c1
[2]
  Activity: inactive
[3]
  MCC: > 100 µM
MDCK
  CC50: > 100 µM
Vero
  Activity: Non-Toxic
Influenza A virus
  EC50: > 100 µM
[4]
  Activity: inactive
Human alphaherpesvirus 2
  Activity: inactive
[5]
  Activity: inactive
Human alphaherpesvirus 1
  Activity: inactive
Coxsackievirus B4
  Activity: inactive
[6]
  EC50: > 100 µM
[1]
  MCC: > 100 µM
Vaccinia virus
  Activity: inactive
Sindbis virus
  Activity: inactive
Human coronavirus 229E
  Activity: inactive
Human respirovirus 3
  Activity: inactive
Punta Toro virus
  Activity: inactive
Yellow fever virus
  Activity: inactive
Influenza B virus
  EC50: > 100 µM
Human adenovirus 2
  Activity: inactive

## CCCN1C(N)=NC(N)=NC12CCN(C(=O)C1CC1)CC2
[2]
  Activity: inactive
[3]
  MCC: > 100 µM
MDCK
  CC50: > 100 µM
Vero
  Activity: Non-Toxic
Influenza A virus
  EC50: > 100 µM
[4]
  Activity: inactive
Human alphaherpesvirus 2
  Activity: inactive
[5]
  Activity: inactive
Human alphaherpesvirus 1
  Activity: inactive
Coxsackievirus B4
  Activity: inactive
[6]
  EC50: > 100 µM
[1]
  MCC: > 100 µM
Vaccinia virus
  Activity: inactive
Sindbis virus
  Activity: inactive
Human coronavirus 229E
  Activity: inactive
Human respirovirus 3
  Activity: inactive
Punta Toro virus
  Activity: inactive
Yellow fever virus
  Activity: inactive
Influenza B virus
  EC50: > 100 µM
Human adenovirus 2
  Activity: inactive

## COCCN1C(N)=NC(N)=NC12CCN(C(=O)Nc1ccc(OC)cc1)CC2
[2]
  Activity: inactive
[3]
  MCC: > 100 µM
MDCK
  CC50: > 100 µM
Vero
  Activity: Non-Toxic
Influenza A virus
  EC50: > 100 µM
[4]
  Activity: inactive
Human alphaherpesvirus 2
  Activity: inactive
[5]
  Activity: inactive
Human alphaherpesvirus 1
  Activity: inactive
Coxsackievirus B4
  Activity: inactive
[6]
  EC50: > 100 µM
[1]
  MCC: > 100 µM
Vaccinia virus
  Activity: inactive
Sindbis virus
  Activity: inactive
Human coronavirus 229E
  Activity: inactive
Human respirovirus 3
  Activity: inactive
Punta Toro virus
  Activity: inactive
Yellow fever virus
  Activity: inactive
Influenza B virus
  EC50: > 100 µM
Human adenovirus 2
  Activity: inactive

## CCCN1C(N)=NC(N)=NC12CCN(C(=O)c1c(C)noc1C)CC2
[2]
  Activity: inactive
[3]
  MCC: > 100 µM
MDCK
  CC50: > 100 µM
Vero
  Activity: Non-Toxic
Influenza A virus
  EC50: > 100 µM
[4]
  Activity: inactive
Human alphaherpesvirus 2
  Activity: inactive
[5]
  Activity: inactive
Human alphaherpesvirus 1
  Activity: inactive
Coxsackievirus B4
  Activity: inactive
[6]
  EC50: > 100 µM
[1]
  MCC: > 100 µM
Vaccinia virus
  Activity: inactive
Sindbis virus
  Activity: inactive
Human coronavirus 229E
  Activity: inactive
Human respirovirus 3
  Activity: inactive
Punta Toro virus
  Activity: inactive
Yellow fever virus
  Activity: inactive
Influenza B virus
  EC50: > 100 µM
Human adenovirus 2
  Activity: inactive

## COCCN1C(N)=NC(N)=NC12CCN(C(=O)C1CC1)CC2
[2]
  Activity: inactive
[3]
  MCC: > 100 µM
MDCK
  CC50: > 100 µM
Vero
  Activity: Non-Toxic
Influenza A virus
  EC50: > 100 µM
[4]
  Activity: inactive
Human alphaherpesvirus 2
  Activity: inactive
[5]
  Activity: inactive
Human alphaherpesvirus 1
  Activity: inactive
Coxsackievirus B4
  Activity: inactive
[6]
  EC50: > 100 µM
[1]
  MCC: > 100 µM
Vaccinia virus
  Activity: inactive
Sindbis virus
  Activity: inactive
Human coronavirus 229E
  Activity: inactive
Human respirovirus 3
  Activity: inactive
Punta Toro virus
  Activity: inactive
Yellow fever virus
  Activity: inactive
Influenza B virus
  EC50: > 100 µM
Human adenovirus 2
  Activity: inactive

## NC1=NC2(CCNCC2)N(c2cccc(Cl)c2)C(N)=N1
[2]
  Activity: inactive
[3]
  MCC: > 100 µM
MDCK
  CC50: > 100 µM
Vero
  Activity: Non-Toxic
Influenza A virus
  EC50: > 100 µM
[4]
  Activity: inactive
Human alphaherpesvirus 2
  Activity: inactive
[5]
  Activity: inactive
Human alphaherpesvirus 1
  Activity: inactive
Coxsackievirus B4
  Activity: inactive
[6]
  EC50: > 100 µM
[1]
  MCC: > 100 µM
Vaccinia virus
  Activity: inactive
Sindbis virus
  Activity: inactive
Human coronavirus 229E
  Activity: inactive
Human respirovirus 3
  Activity: inactive
Punta Toro virus
  Activity: inactive
Yellow fever virus
  Activity: inactive
Influenza B virus
  EC50: > 100 µM
Human adenovirus 2
  Activity: inactive

## COCCN1C(N)=NC(N)=NC12CCN(C(=O)NC1CCC(C)CC1)CC2 (stereo unspecified)
[2]
  Activity: inactive
[3]
  MCC: > 100 µM
MDCK
  CC50: > 100 µM
Vero
  Activity: Non-Toxic
Influenza A virus
  EC50: > 100 µM
[4]
  Activity: inactive
Human alphaherpesvirus 2
  Activity: inactive
[5]
  Activity: inactive
Human alphaherpesvirus 1
  Activity: inactive
Coxsackievirus B4
  Activity: inactive
[6]
  EC50: > 100 µM
[1]
  MCC: > 100 µM
Vaccinia virus
  Activity: inactive
Sindbis virus
  Activity: inactive
Human coronavirus 229E
  Activity: inactive
Human respirovirus 3
  Activity: inactive
Punta Toro virus
  Activity: inactive
Yellow fever virus
  Activity: inactive
Influenza B virus
  EC50: > 100 µM
Human adenovirus 2
  Activity: inactive

## CC(=O)N[C@H]1[C@H]([C@H](O)[C@H](O)CO)OC(C(=O)O)=C[C@@H]1N=C(N)N [ZANAMIVIR]
MDCK
  CC50: > 100 µM
Influenza A virus
  EC50: 1.3 µM
[1]
  MCC: > 100 µM
Influenza B virus
  EC50: 0.14 µM

## NC12CC3CC(CC(C3)C1)C2 [AMANTADINE]
MDCK
  CC50: > 500 µM
Influenza A virus
  EC50: 26 µM
[1]
  MCC: > 500 µM
Influenza B virus
  EC50: > 500 µM
